Measurements taken from ChEMBL document CHEMBL5584325, “Discovery of novel coumarin triazolyl and phenoxyphenyl triazolyl derivatives targeting amyloid beta aggregation-mediated oxidative stress and neuroinflammation for enhanced neuroprotection” (RSC Med Chem, 2024).
The source made the active and inactive calls. The calls are words filed in the database; no cut-off is given here.

Assays:
[1] = system: BV-2; experiment: Neuroprotective activity in amyloid beta (1 to 42)-induced cytotoxicity in mouse BV-2 cells assessed as cell viability at 40 uM measured after 24 hrs by MTT assay (reference value: 54.96 +/- 1.12%); type: functional; details: read-out: Activity
[2] = system: BV-2; experiment: Neuroprotective activity in amyloid beta (1 to 42)-induced oxidative stress in mouse BV-2 cells assessed as intracellular ROS level at 40 uM measured after 24 hrs by DCFH-DA staining based fluorescence assay (reference value: 150.91 +/- 0.49%); type: functional
[3] = system: BV-2; experiment: Neuroprotective activity in amyloid beta (1 to 42)-induced inflammation in mouse BV-2 cells assessed as IL-1beta mRNA expression at 40 uM measured after 24 hrs by SYBR green staining based qRT-PCR analysis (reference value: 1.53 +/- 0.13%); type: functional
[4] = target: T1, Amyloid-beta precursor protein (Homo sapiens, UniProt P05067); experiment: Inhibition of amyloid beta (1 to 42) (unknown origin) aggregation at 100 uM incubated for 48 hrs by ThioflavinT staining based fluorescence assay relative to control
T1 sequence (P05067 whole entry): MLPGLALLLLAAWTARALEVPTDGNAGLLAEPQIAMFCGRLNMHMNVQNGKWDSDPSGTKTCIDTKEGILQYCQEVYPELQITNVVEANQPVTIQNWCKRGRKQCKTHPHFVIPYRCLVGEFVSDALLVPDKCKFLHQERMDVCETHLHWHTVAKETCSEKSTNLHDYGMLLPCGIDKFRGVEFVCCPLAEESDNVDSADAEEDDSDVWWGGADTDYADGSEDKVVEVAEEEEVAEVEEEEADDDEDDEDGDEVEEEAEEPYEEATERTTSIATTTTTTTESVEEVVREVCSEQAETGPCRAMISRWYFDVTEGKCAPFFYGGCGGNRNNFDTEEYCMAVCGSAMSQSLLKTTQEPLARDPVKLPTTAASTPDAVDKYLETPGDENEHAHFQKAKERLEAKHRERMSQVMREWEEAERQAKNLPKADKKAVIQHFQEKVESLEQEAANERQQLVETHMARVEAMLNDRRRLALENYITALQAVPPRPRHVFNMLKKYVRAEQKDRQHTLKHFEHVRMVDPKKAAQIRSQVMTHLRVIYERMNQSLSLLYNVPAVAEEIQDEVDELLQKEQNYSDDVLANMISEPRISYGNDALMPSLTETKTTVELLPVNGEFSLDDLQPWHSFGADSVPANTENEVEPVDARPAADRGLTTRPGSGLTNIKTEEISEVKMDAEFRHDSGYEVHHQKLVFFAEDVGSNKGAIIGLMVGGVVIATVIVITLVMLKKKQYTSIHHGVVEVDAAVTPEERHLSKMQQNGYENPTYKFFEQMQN
Method in brief: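 Compound in DMSO (1 μl of a 1 mM solution) mixed with 9 μl of 25 μM Aβ1–42 in Tris pH 7.4. Incubated 48 h at 37 °C without agitation, then 200 μl of 5 μM ThT added. Fluorescence read at ex 446/em 500 nm; % inhibition vs DMSO control, solvent blank subtracted.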

[5] = target: T1, Amyloid-beta precursor protein; experiment: Inhibition of amyloid beta (1 to 42) aggregation in mouse BV-2 cells exposed to amyloid-beta (1 to 42) (unknown origin) at 40 uM measured after 24 to 48 hrs by thioflavin T staining based fluorescence assay; type: cell-based; details: time 24-48 hrs
[6] = target: T1, Amyloid-beta precursor protein; experiment: Inhibition of amyloid beta (1 to 42) (unknown origin) aggregation incubated for 48 hrs by ThioflavinT staining based fluorescence assay
[7] = system: SH-SY5Y; experiment: Neuroprotective activity against human SH-SY5Y cells co-cultured with 40 uM compound pretreated BV-2 cells exposed to amyloid beta (1 to 42) assessed as cell viability measured after 24 hrs by MTT assay (reference value: 80.62 +/- 0.86%); type: functional; details: read-out: Activity
[8] = Induction of ROS generation in mouse BV-2 cells at 40 uM measured after 24 hrs by DCFH-DA staining based fluorescence assay; type: toxicity, cell-based; details: bv-2, 24 h
Method in brief: (§1)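 BV-2 cells seeded overnight at 1 × 10^4/well, compound alone (no Aβ). Cells loaded with 20 μM (final) DCFH-DA for 30 min at 37 °C, washed, then given conditioned medium for 24 h. Fluorescence read at ex […] nm. Expressed as % of control; n = 3 in triplicate, one-way ANOVA with LSD.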

[9] = Octanol/water partition coefficient, log P of the compound incubated for 2 hrs under shaking condition by HPLC analysis; type: physicochemical
Method in brief: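 Shake-flask log P: 10 mM stock (DMSO, or octanol for highly lipophilic compounds) partitioned between mutually saturated octanol and water at three phase ratios. Shaken 2 h at 25 ± 1 °C, phases separated, each phase quantified by C18 HPLC-UV. Mobile phase 0.1% formic acid:methanol 40:60; log P averaged over the three ratios.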

[10] = system: BV-2; experiment: Neuroprotective activity in amyloid beta (1 to 42)-induced inflammation in mouse BV-2 cells assessed as […] in IL-6 mRNA expression at 40 uM measured after 24 hrs by SYBR green staining based qRT-PCR analysis relative to control; type: functional
[11] = system: BV-2; experiment: Cytotoxicity against mouse BV-2 cells assessed as reduction in cell viability at 40 uM measured after 24 hrs by MTT assay; type: toxicity, cell-based; details: bv-2, 24 h
Method in brief: (§2)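 BV-2 microglia grown in DMEM with 10% FBS, HEPES and Glutamax at 37 °C, 5% CO2, seeded overnight at 1 × 10^4 cells/well. Compound alone at 0–200 μM (range extended lower where needed) for 24 h. MTT 2 h at 37 °C, formazan dissolved in DMSO, A570 read. Used to pick non-toxic concentrations.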

[12] = target: T1, Amyloid-beta precursor protein; experiment: Inhibition of amyloid beta (1 to 42) (unknown origin) aggregation assessed as appearance of collapsed amyloid beta fibrils at 2.5 uM measured after 48 hrs by transmission electron microscopy
[13] = system: BV-2; experiment: Neuroprotective activity in amyloid beta (1 to 42)-induced inflammation in mouse BV-2 cells assessed as change in IL-6 mRNA expression at 2.5 uM measured after 24 hrs by SYBR green staining based qRT-PCR analysis; type: functional, cell-based
[14] = Induction of ROS generation in mouse BV-2 cells at 2.5 uM measured after 24 hrs by DCFH-DA staining based fluorescence assay; type: toxicity, cell-based; details: bv-2, 24 h; method in brief: as §1
[15] = system: BV-2; experiment: Neuroprotective activity in amyloid beta (1 to 42)-induced oxidative stress in mouse BV-2 cells assessed as intracellular ROS level at 2.5 uM measured after 24 hrs by DCFH-DA staining based fluorescence assay (reference value: 150.91 +/- 0.49%); type: functional
[16] = system: BV-2; experiment: Cytotoxicity against mouse BV-2 cells assessed as reduction in cell viability at 2.5 uM measured after 24 hrs by MTT assay; type: toxicity, cell-based; details: bv-2, 24 h; method in brief: as §2
[17] = system: BV-2; experiment: Neuroprotective activity in amyloid beta (1 to 42)-induced inflammation in mouse BV-2 cells assessed as TNFalpha mRNA expression at 2.5 uM measured after 24 hrs by SYBR green staining based qRT-PCR analysis (reference value: 1.73 +/- 0.22%); type: functional
[18] = system: BV-2; experiment: Neuroprotective activity in amyloid beta (1 to 42)-induced cytotoxicity in mouse BV-2 cells assessed as cell viability at 2.5 uM measured after 24 hrs by MTT assay (reference value: 54.96 +/- 1.12%); type: functional; details: read-out: Activity
[19] = system: SH-SY5Y; experiment: Neuroprotective activity against human SH-SY5Y cells co-cultured with 2.5 uM compound pretreated BV-2 cells exposed to amyloid beta (1 to 42) assessed as cell viability measured after 24 hrs by MTT assay (reference value: 80.62 +/- 0.86%); type: functional; details: read-out: Activity
[20] = target: T1, Amyloid-beta precursor protein; experiment: Inhibition of amyloid beta (1 to 42) aggregation in mouse BV-2 cells exposed to amyloid-beta (1 to 42) (unknown origin) at 2.5 uM measured after 24 to 48 hrs by thioflavin T staining based fluorescence assay; type: cell-based; details: time 24-48 hrs
[21] = system: BV-2; experiment: Neuroprotective activity in amyloid beta (1 to 42)-induced morphological changes in mouse BV-2 cells assessed as appearance of healthy cells at 2.5 uM; type: functional, cell-based
[22] = target: T1, Amyloid-beta precursor protein; experiment: Inhibition of amyloid beta (1 to 42) (unknown origin) aggregation assessed as reduction in amyloid beta fibril formation at 2.5 uM measured after 48 hrs by transmission electron microscopy
[23] = system: BV-2; experiment: Neuroprotective activity in amyloid beta (1 to 42)-induced inflammation in mouse BV-2 cells assessed as IL-1beta mRNA expression at 2.5 uM measured after 24 hrs by SYBR green staining based qRT-PCR analysis (reference value: 1.53 +/- 0.13%); type: functional
[24] = system: BV-2; experiment: Neuroprotective activity in amyloid beta (1 to 42)-induced morphological changes in mouse BV-2 cells at 20 uM; type: functional, cell-based
[25] = system: BV-2; experiment: Cytotoxicity against mouse BV-2 cells assessed as reduction in cell viability at 20 uM measured after 24 hrs by MTT assay; type: toxicity, cell-based; details: bv-2, 24 h; method in brief: as §2
[26] = system: BV-2; experiment: Neuroprotective activity in amyloid beta (1 to 42)-induced cytotoxicity in mouse BV-2 cells assessed as cell viability at 20 uM measured after 24 hrs by MTT assay (reference value: 54.96 +/- 1.12%); type: functional; details: read-out: Activity
[27] = system: BV-2; experiment: Neuroprotective activity in amyloid beta (1 to 42)-induced inflammation in mouse BV-2 cells assessed as TNFalpha mRNA expression at 40 uM measured after 24 hrs by SYBR green staining based qRT-PCR analysis (reference value: 1.73 +/- 0.22%); type: functional
[28] = system: BV-2; experiment: Cytotoxicity against mouse BV-2 cells assessed as reduction in cell viability at 10 to 200 uM measured after 24 hrs by MTT assay; type: toxicity, cell-based; details: bv-2, 24 h, dose 10-200 µM; method in brief: as §2
[29] = system: BV-2; experiment: Cytotoxicity against mouse BV-2 cells assessed as reduction in cell viability at 150 uM measured after 24 hrs by MTT assay; type: toxicity, cell-based; details: bv-2, 24 h; method in brief: as §2
[30] = system: BV-2; experiment: Neuroprotective activity in amyloid beta (1 to 42)-induced cytotoxicity in mouse BV-2 cells assessed as cell viability at 150 uM measured after 24 hrs by MTT assay (reference value: 54.96 +/- 1.12%); type: functional; details: read-out: Activity

Compound	inhibition [4] [%]	IC50 [6] [µM]	logP at 2 h [9]	further results
COc1cc(/C=C/C(=O)NCc2cn(-c3ccc(Oc4ccccc4)cc3)nn2)ccc1O	> 50	0.04	4.44	viability at 40 µM [1]: 60.8%; Activity [2]: 137.18%; Activity [3]: 0.05%; inhibition [5]: Active; viability at 40 µM [7]: 87.2%; Activity [8]: Non-Toxic; Activity [10]: 2.04%; Activity [11]: Non-Toxic
O=C(Cc1ccccc1[N+](=O)[O-])OCc1cn(-c2cc3ccccc3oc2=O)nn1	> 50	17.7	2.41	
O=C(Cc1ccccc1[N+](=O)[O-])NCc1cn(-c2ccc(Oc3ccccc3)cc2)nn1	> 50	69.2	3.76	
COc1cc(C(=O)NCc2cn(-c3cc4ccccc4oc3=O)nn2)ccc1O	< 50		1.95	
COc1cc(/C=C/C(=O)OCc2cn(-c3cc4ccccc4oc3=O)nn2)ccc1O	> 50	0.008	2.64	inhibition [12]: Active; Activity [13]: inactive; Activity [14]: Non-Toxic; Activity [15]: 107.04%; Activity [16]: Non-Toxic; Activity [17]: 1.09%; viability at 2.5 µM [18]: 71.3%; viability at 2.5 µM [19]: 91.5%; inhibition [20]: Active; Activity [21]: Active; inhibition [22]: Active; Activity [23]: 0.71%
COc1cc(C(=O)NCc2cn(-c3ccc(Oc4ccccc4)cc3)nn2)ccc1O	> 50	1.15	4.26	Activity [24]: Active; Activity [25]: Non-Toxic; viability at 20 µM [26]: 34.5%
COc1cc(/C=C/C(=O)NCc2cn(-c3cc4ccccc4oc3=O)nn2)ccc1O	< 50		2.65	Activity [27]: 0.64%; viability at 40 µM [1]: 75.4%; Activity [2]: 76.83%; Activity [3]: 0.47%; inhibition [5]: Active; viability at 40 µM [7]: 88.3%; Activity [8]: Non-Toxic; Activity [10]: inactive; Activity [11]: Non-Toxic
COc1cc(C(=O)OCc2cn(-c3cc4ccccc4oc3=O)nn2)ccc1O	< 50		2.61	
O=C(Cc1ccccc1[N+](=O)[O-])NCc1cn(-c2cc3ccccc3oc2=O)nn1	> 50	11.6	1.9	
O=C(NCc1cn(-c2ccc(Oc3ccccc3)cc2)nn1)c1ccccc1O	< 50			logP ([9]; 2 h): Not Determined(Insoluble)
COc1cc(/C=C/C(=O)CC(=O)/C=C/c2ccc(O)c(OC)c2)ccc1O	> 50			
COc1cc(C(=O)OCc2cn(-c3ccc(Oc4ccccc4)cc3)nn2)ccc1O	> 50	0.003	4.47	Activity [28]: Toxic
O=C(OCc1cn(-c2cc3ccccc3oc2=O)nn1)c1ccccc1O	< 50		2.65	
O=C(OCc1cn(-c2ccc(Oc3ccccc3)cc2)nn1)c1ccccc1O	< 50		5.18	
O=C(OCc1cn(-c2ccc(Oc3ccccc3)cc2)nn1)c1ccccc1	> 50	4.73	5.19	Activity [25]: Non-Toxic; viability at 20 µM [26]: 54.1%
O=C(OCc1cn(-c2cc3ccccc3oc2=O)nn1)c1ccccc1	< 50		2.38	
O=C(NCc1cn(-c2cc3ccccc3oc2=O)nn1)c1ccccc1O	< 50		2.02	
O=C(NCc1cn(-c2ccc(Oc3ccccc3)cc2)nn1)c1ccccc1	< 50		4.21	Activity [29]: Non-Toxic; viability at 150 µM [30]: 31.6%
O=C(Cc1ccccc1[N+](=O)[O-])OCc1cn(-c2ccc(Oc3ccccc3)cc2)nn1	> 50	36.7	4.29	
O=C(NCc1cn(-c2cc3ccccc3oc2=O)nn1)c1ccccc1	< 50		2.25	
